Source: ChEMBL document CHEMBL5113496, “A systematic exploration of boceprevir-based main protease inhibitors as SARS-CoV-2 antivirals” (Eur J Med Chem, 2022)

Legend:
[1] = Cytotoxicity against HEK293T/17 cells assessed as inhibition of cell growth incubated for 48 hrs by MTT assay; type: toxicity, cell-based; details: human, hek293t/17, 48 h
Procedure, shortened: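 293T cells seeded and held 24 h at 37 °C, 5% CO2, then exposed in triplicate for 48 h to a range of compound concentrations. Compounds were taken from DMSO stocks and diluted in culture medium. Viability was read by MTT. CC50 was taken from normalised % viability plotted against log10 concentration.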

SARS-CoV-2 [2] = assay: Antiviral activity against SARS-CoV2 USA-WA1/2020 infected in African green monkey Vero E6 cells assessed as reduction in viral plaques incubated for 3 days by plaque reduction neutralization test; type: functional, organism-based; details: Severe acute respiratory syndrome coronavirus 2, USA-WA1/2020, Vero C1008, 72 h
SARS-CoV-2 [3] = assay: Antiviral activity against SARS-CoV2 Beta infected in African green monkey Vero E6 cells assessed as reduction in viral plaques incubated for 3 days by plaque reduction neutralization test; type: functional, organism-based; details: Severe acute respiratory syndrome coronavirus 2, Beta, Vero C1008, 72 h
SARS-CoV-2 [4] = assay: Antiviral activity against SARS-CoV2 Delta infected in African green monkey Vero E6 cells assessed as reduction in viral plaques incubated for 3 days by plaque reduction neutralization test; type: functional, organism-based; details: Severe acute respiratory syndrome coronavirus 2, Delta, Vero C1008, 72 h

Work on `C[C@@H](OC(C)(C)C)[C@H](NC(=O)OCc1ccccc1)C(=O)N1C[C@H]2[C@@H]([C@H]1C(=O)N[C@H](C=O)C[C@@H]1CCNC1=O)C2(C)C` yielded a CC50 [1] of 163000 nM, an EC50 (SARS-CoV-2 [2]) of 1080 nM and an EC50 (SARS-CoV-2 [3]) of 2280 nM. It also gave an EC50 (SARS-CoV-2 [4]) of 750 nM.

Molecule `CC(C)(C)[C@H](NC(=O)OCc1ccccc1)C(=O)N1C[C@H]2[C@@H]([C@H]1C(=O)N[C@H](C=O)C[C@@H]1CCNC1=O)C2(C)C` has a CC50 [1] of 144000 nM, an EC50 (SARS-CoV-2 [2]) of 2940 nM and an EC50 (SARS-CoV-2 [3]) of 860 nM. For the same molecule, the EC50 (SARS-CoV-2 [4]) was 1040 nM.

Work on `CC(C)(C)OC(=O)N[C@H](C(=O)N1C[C@H]2[C@@H]([C@H]1C(=O)N[C@H](C=O)C[C@@H]1CCNC1=O)C2(C)C)C(C)(C)C` yielded a CC50 [1] of 34200 nM, an EC50 (SARS-CoV-2 [2]) of 610 nM and an EC50 (SARS-CoV-2 [4]) of 1000 nM.
